Activity calls are given as the source filed them.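 Rule for the calls, unless noted: active = compounds giving at least 50% inhibition in the cell-based MKP-3 phosphatase rescue imaging test; inactive = the rest.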
Experiments:
[1] = inhibitors of TNFa-induced NFkB p65 translocation, primary screen, imaging, HUVEC, MLSMR starter and 10KST1 sets (AID 438;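 active = inhibition above 20% together with a positive visual image hit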;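 note: compound added about 3h40 before a 20 min TNFalpha stimulation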;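 for inhibition: signal is the nuclear over cytoplasmic p65 intensity ratio per well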); details: HUVEC TNFa-induced p65 nuclear translocation; cell count: measured here: nuclei count (cytotoxicity indicator), at 2.08 µM; inhibition: at 2 µM, stronger effect = higher value, 0% TNFa-plus-vehicle, 100% no-TNFa wells
[2] = endothelial E-selectin expression blockers – imaging, HUVEC, immunofluorescence, MLSMR starter and 10KST1 sets, primary screen (AID 487;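 active = visually confirmed hit in the image check and inhibition above 20%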;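 for inhibition: signal is fraction of cell area covered by stained E-selectin grains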;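 for nuclei count: 100% = median nuclei count of all wells on the same plate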); details: HUVEC TNFalpha-induced E-selectin immunofluorescence imaging, at 2 µM; inhibition: stronger effect = higher value; nuclei count: measured here: cell number, toxicity
[3] = Primary imaging screen for DUSP6 inhibitors that restore phospho-Erk in transfected HeLa cells, chemical complementation (AID 609); details: HeLa MKP-3 transfected, phospho-Erk imaging KS statistic, at 10 µM, cells stimulated with TPA for 15 min;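 for inhibition: phospho-Erk level distribution per well compared with pooled transfected vehicle control wells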
[4] = molecular target: Dual specificity protein phosphatase 6 (Homo sapiens) (UniProt Q16828); assay: as above; details: HeLa MKP-3 transfected, phospho-Erk imaging KS statistic; at 10 µM; stronger effect = higher value; cells stimulated with TPA for 15 min
[5] = molecular target: Voltage-gated potassium channel subunit beta-2 (Rattus norvegicus) (UniProt P62483); assay: inhibitors of rat Kvbeta2 reductase activity – biochemical, NADPH fluorescence, primary screen (AID 622;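 active = fluorescence slope higher than the sample average by over 3 SD, cut at about -0.22 in these data, passing the limit was not always enough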;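 note: slope of raw intensity against log time taken from 70 to 1610 s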); details: recombinant KvBeta, 4-cyanobenzaldehyde reduction, at 10 µM, stronger effect = higher value
[6] = molecular target: Voltage-gated potassium channel subunit beta-2 (Rattus norvegicus) (UniProt P62483); assay: enhancers of rat Kvbeta2 NADPH turnover – biochemical, NADPH fluorescence, primary screen (AID 623;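 active = NADPH fluorescence slope more negative than the mean of all samples by about 3 SD, 99.7% confidence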;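 note: fluorescence intensity change per second fitted from 20 to 320 s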); details: Recombinant KvBeta, NADPH fluorescence decrease slope, 10 min; at 10 µM; stronger effect = lower value
[7] = molecular target: Alpha-2C adrenergic receptor (Homo sapiens) (UniProt P18825); assay: compounds altering alpha2C-coupled GIRK flux – cell-based, HEK293 alpha2C/GIRK1/2, thallium flux, primary screen (AID 624;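 active = fluorescence slope after compound addition differing from the mean of all screened samples at 99.7% confidence, in either direction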;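 note: slope of fluorescence ratio to pre-addition baseline per second over 15 to 24 s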); details: thallium flux BTC fluorescence, at 10 µM, actives lie on both sides
[8] = inhibitors of larval lipid processing in zebrafish, primary screen, whole organism, PED6 fluorescence, gall bladder and intestine (AID 686;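 active = a full or partial loss of lipid-probe fluorescence in the fish gall bladder, intestine or both, judged by eye; inactive = no fluorescence loss, or compound toxic to the fish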;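 note: larvae 5 to 7 days old with five fish per well; signal comes from phospholipase A2 cleavage of quenched PED6 carried via bile; overnight exposure to compound and PED6 before scoring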); details: Zebrafish larvae PED6 lipid processing, fluorescence scoring; screened at 20 µM (by protocol)
How it was run: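 system = live zebrafish larvae aged 5-7 days, whole organism | probe or stimulus = ingested quenched lipid PED6 at 100 nM | doses = 20 µM single dose | timing = overnight exposure | detection = fluorescence microscopy with visual scoring of gall bladder and intestine | read-out = visual per-well fluorescence inhibition score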

[9] = loss of swimming-algae plug formation – whole organism, Chlamydomonas reinhardtii, WT vs cilia-less mutant, absorbance, 96-well, primary screen (AID 463189;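 active = inhibition at or above 50% relative to wild type and mutant plate controls; inactive = inhibition below 50%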;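 note: 0% = wild type cc124 cells in DMSO and 100% = ciliumless bld1 mutant cells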); details: Chlamydomonas reinhardtii gravitaxis, OD600 absorbance, 2 days; at 10 µM; stronger effect = higher value
[10] = measured here: cell density z-score
[11] = measured here: nuclear c-Myc green intensity z-score
[12] = measured here: nuclear pErk red intensity z-score, stronger effect = higher value

Dual specificity protein phosphatase 6 (Homo sapiens), sequence (Q16828 whole entry, looked up): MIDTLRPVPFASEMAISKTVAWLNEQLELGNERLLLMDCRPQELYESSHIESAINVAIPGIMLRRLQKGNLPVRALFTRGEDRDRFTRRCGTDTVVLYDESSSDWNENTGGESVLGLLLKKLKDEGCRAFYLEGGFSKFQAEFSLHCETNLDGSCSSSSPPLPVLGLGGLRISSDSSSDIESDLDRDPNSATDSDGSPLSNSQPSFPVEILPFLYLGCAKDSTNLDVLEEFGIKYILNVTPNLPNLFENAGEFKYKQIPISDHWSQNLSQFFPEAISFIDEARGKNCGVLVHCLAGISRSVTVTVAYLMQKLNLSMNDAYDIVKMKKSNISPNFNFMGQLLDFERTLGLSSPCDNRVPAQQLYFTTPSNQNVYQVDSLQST
Alpha-2C adrenergic receptor (Homo sapiens), sequence (P18825 whole entry, looked up): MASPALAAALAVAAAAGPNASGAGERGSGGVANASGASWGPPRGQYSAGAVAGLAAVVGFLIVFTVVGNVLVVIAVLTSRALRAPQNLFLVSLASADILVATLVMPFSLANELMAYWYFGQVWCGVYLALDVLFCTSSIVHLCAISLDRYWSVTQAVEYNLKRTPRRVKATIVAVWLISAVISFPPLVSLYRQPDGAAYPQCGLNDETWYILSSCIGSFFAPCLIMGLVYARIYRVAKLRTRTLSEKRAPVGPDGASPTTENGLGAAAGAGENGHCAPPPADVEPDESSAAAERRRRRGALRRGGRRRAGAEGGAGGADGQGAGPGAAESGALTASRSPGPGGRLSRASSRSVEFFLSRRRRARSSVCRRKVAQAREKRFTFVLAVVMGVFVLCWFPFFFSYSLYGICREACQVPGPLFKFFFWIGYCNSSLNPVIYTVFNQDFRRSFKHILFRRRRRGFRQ
Voltage-gated potassium channel subunit beta-2 (Rattus norvegicus), sequence (P62483 whole entry, looked up): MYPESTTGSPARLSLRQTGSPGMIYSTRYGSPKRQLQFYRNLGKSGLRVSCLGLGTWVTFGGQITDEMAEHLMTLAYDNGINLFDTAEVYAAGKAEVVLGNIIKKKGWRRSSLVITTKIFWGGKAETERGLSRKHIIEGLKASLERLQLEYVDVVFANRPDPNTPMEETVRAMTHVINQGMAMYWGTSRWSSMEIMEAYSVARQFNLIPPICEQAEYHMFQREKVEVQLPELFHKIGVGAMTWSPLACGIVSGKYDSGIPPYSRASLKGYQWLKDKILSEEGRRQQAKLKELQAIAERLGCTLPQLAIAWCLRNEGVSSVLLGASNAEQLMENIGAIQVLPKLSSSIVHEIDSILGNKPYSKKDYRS

SMILES | cell count [1] | inhibition [1] | inhibition [2] | nuclei count [2] [%] | z-score [3, 10] | z-score [3, 11] | z-score [3, 12] | inhibition [4] | fluorescence slope [5] | NADPH fluorescence slope [6] | slope [7] | outcome [8] | inhibition [9]
CCN1C(=O)CC(N2CCN(c3ccc(OC)cc3)CC2)C1=O (stereo not drawn) | 489 | -27.6% (inactive) | -368% (inactive) | 154 | 1.11 | -0.53 | -0.692 | 16.1% (inactive) | -0.537 (inactive) | -6.5e-05 (inactive) | 0.00497 (inactive) | inactive | 5.49% (inactive)
COc1ccc(CNC(=O)c2c(C)cc(=O)oc2C)cc1OC | 446 | 1.8% (inactive) | -121% (inactive) | 167 | 0.057 | 0.328 | 1.22 | -1.12% (inactive) | -0.427 (inactive) | -4.8e-05 (inactive) | 0.00518 (inactive) | inactive | -7.01% (inactive)
CCn1cc(C(=O)NCCc2ccccc2)c(=O)c2cc(F)c(N3CCN(C)CC3)cc21 | 483 | -8.4% (inactive) | -187% (inactive) | 186 | -0.562 | 1.62 | 1.38 | -8.95% (inactive) | -0.321 (inactive) | -1.5e-05 (inactive) | 0.00526 (inactive) | inactive | 23.3% (inactive)
COc1ccc(Cn2c(O)cc(=O)[nH]c2=O)cc1 | 518 | -0.7% (inactive) | -49.2% (inactive) | 94 | -1.59 | 1.15 | -0.805 | 11.9% (inactive) | -0.386 (inactive) | 4.3e-06 (inactive) | 0.00581 (inactive) | inactive | -11.1% (inactive)
CCOc1cccc(-c2nnc3sc(-c4ccco4)nn23)c1 | 668 | -1.9% (inactive) | -152% (inactive) | 182 | 0.882 | 2.36 | -0.0575 | -13.3% (inactive) | -0.428 (inactive) | -0.000142 (inactive) | 0.00609 (inactive) | inactive | 18.3% (inactive)
CN(C)CC(O)COc1ccc(C(C)(C)c2ccc(OCC(O)CN(C)C)cc2)cc1 (stereo not drawn) | 459 | 2.6% (inactive) | -216% (inactive) | 154 | -1.06 | 1.22 | 0.592 | -5.62% (inactive) | -0.397 (inactive) | -3.1e-05 (inactive) | 0.0054 (inactive) | inactive | -19.9% (inactive)
COC(=O)CSc1nnc2n(-c3ccc(OC)cc3)c(=O)c3c4c(sc3n12)CCCCC4 | 607 | -2.8% (inactive) | -233% (inactive) | 149 | -0.0268 | 0.911 | -4.12 | 1.04% (inactive) | -0.411 (inactive) | -4.4e-05 (inactive) | 0.00667 (inactive) | inactive | -10.1% (inactive)
CCOC(=O)c1sc2c(c1C)c(=O)c(C(=O)OCC)cn2CC | 584 | -4.2% (inactive) | -79% (inactive) | 156 | -0.851 | -0.225 | 0.403 | 7.01% (inactive) | -0.376 (inactive) | 4.1e-06 (inactive) | 0.00559 (inactive) | inactive | -0.239% (inactive)
COc1cc(C)nc(Oc2ccc(=O)n(C)n2)n1 | 616 | -10.3% (inactive) | 13.1% (inactive) | 188 | 0.099 | -0.292 | 0.697 | -8.95% (inactive) | -0.38 (inactive) | -2.2e-05 (inactive) | 0.00541 (inactive) | inactive | 3.29% (inactive)
CC(C)c1cc(NCCCN2CCOCC2)n2c(nc3ccccc32)c1C#N | 548 | -21.3% (inactive) | -6.2% (inactive) | 155 | 1.24 | -0.267 | -1.5 | 6.51% (inactive) | -0.342 (inactive) | -1.7e-06 (inactive) | 0.00382 (inactive) | inactive | 5.12% (inactive)
CCOc1cccc(-c2nnc3sc(-c4cc(OC)c(OC)c(OC)c4)nn23)c1 | 647 | -9.1% (inactive) | -15.9% (inactive) | 171 | 1.15 | 0.91 | -0.181 | -15% (inactive) | -0.39 (inactive) | -0.000117 (inactive) | 0.00923 (inactive) | inactive | 6.41% (inactive)
CC(C)(C)c1ccc(C(=O)C=[N+]=[N-])cc1 | 519 | -4.7% (inactive) | -112% (inactive) | 60.8 | -1.12 | -0.668 | -0.2 | 3.97% (inactive) | -0.524 (inactive) | -6.4e-05 (inactive) | 0.00701 (inactive) | inactive | 2.22% (inactive)
CCCCNC(=O)C(C#N)c1nc2ccccc2nc1N1CCN(c2ccccc2F)CC1 (stereo not drawn) | 406 | 7.2% (inactive) | -12% (inactive) | 105 | -0.801 | -1.22 | 0.341 | -1.12% (inactive) | -0.475 (inactive) | -3.8e-05 (inactive) | 0.00688 (inactive) | inactive | 6.61% (inactive)
Cc1nc(SCC(=O)c2ccccc2)c(C#N)c(-c2ccco2)c1C(=O)NCc1ccco1 | 391 | 0.8% (inactive) | 17.3% (inactive) | 138 | 0.205 | -0.115 | 1.15 | 11.4% (inactive) | -0.39 (inactive) | -0.000131 (inactive) | 0.0062 (inactive) | inactive | 10.9% (inactive)
Cc1ccc(S(=O)(=O)/C(C#N)=C/c2c(N3CCN(C)CC3)nc3c(C)cccn3c2=O)cc1 | 485 | 3.3% (inactive) | 20% (inactive) | 160 | -0.459 | 0.434 | 1.14 | 20.3% (inactive) | -0.382 (inactive) | -4.1e-05 (inactive) | 0.00164 (active) | inactive | -7.2% (inactive)
Cc1nnc(SCCC#N)n(CCC#N)c1=O | 585 | -13.5% (inactive) | 24.6% (inactive) | 164 | -0.25 | 0.45 | 2.53 | 1.12% (inactive) | -0.396 (inactive) | -3e-05 (inactive) | 0.00584 (inactive) | inactive | 7.85% (inactive)
CC1(C)Nc2ccc(O)cc2-c2c1ssc2=S | 403 | -28.2% (inactive) | -198% (inactive) | 193 | -0.436 | -0.817 | -1.32 | -0.624% (inactive) | -0.316 (inactive) | 3.7e-06 (inactive) | 0.00209 (inactive) | inactive | -1.08% (inactive)
CCOc1nnnc2c1sc1nc(N3CCOCC3)c3c(c12)CC(C)(C)OC3 | 579 | -3.2% (inactive) | -78.7% (inactive) | 116 | -0.458 | -0.399 | -0.83 | -6.86% (inactive) | -0.35 (inactive) | 1.4e-05 (inactive) | 0.00623 (inactive) | inactive | -7.31% (inactive)
O=C(O)c1nsc(Cl)c1Cl | 628 | -18.8% (inactive) | 39.2% (inactive) | 170 | -0.315 | -1.86 | 0.801 | -6.06% (inactive) | -0.386 (inactive) | -3.3e-06 (inactive) | 0.00603 (inactive) | inactive | 6.17% (inactive)
CC(C)CC(=O)Nc1ccccc1N1CCCC1 | 269 | 3.1% (inactive) | -24.3% (inactive) | 101 | -0.814 | 0.661 | -0.804 | 9.39% (inactive) | -0.396 (inactive) | -1.2e-05 (inactive) | 0.0054 (inactive) | inactive | -8.2% (inactive)
COCCN(C(=O)Nc1ccccc1)c1ccccc1C | 443 | -5.7% (inactive) | -107% (inactive) | 186 | -1.02 | -0.17 | -0.3 | -3.95% (inactive) | -0.32 (inactive) | 6.1e-06 (inactive) | 0.00472 (inactive) | inactive | -5.98% (inactive)
